These results are taken from ChEMBL document CHEMBL4000145, “Discovery and Optimization of a Porcupine Inhibitor” (J Med Chem, 2015).

The structures appear in SMILES notation. Values after ≈ are worked out from the molar mass of the structure shown. Active and inactive are the calls of the source. No cut-off for these calls is given here.

In data set [1] the target is T1, Protein-serine O-palmitoleoyltransferase porcupine (Homo sapiens) (UniProt Q9H237).
T1 sequence (whole entry): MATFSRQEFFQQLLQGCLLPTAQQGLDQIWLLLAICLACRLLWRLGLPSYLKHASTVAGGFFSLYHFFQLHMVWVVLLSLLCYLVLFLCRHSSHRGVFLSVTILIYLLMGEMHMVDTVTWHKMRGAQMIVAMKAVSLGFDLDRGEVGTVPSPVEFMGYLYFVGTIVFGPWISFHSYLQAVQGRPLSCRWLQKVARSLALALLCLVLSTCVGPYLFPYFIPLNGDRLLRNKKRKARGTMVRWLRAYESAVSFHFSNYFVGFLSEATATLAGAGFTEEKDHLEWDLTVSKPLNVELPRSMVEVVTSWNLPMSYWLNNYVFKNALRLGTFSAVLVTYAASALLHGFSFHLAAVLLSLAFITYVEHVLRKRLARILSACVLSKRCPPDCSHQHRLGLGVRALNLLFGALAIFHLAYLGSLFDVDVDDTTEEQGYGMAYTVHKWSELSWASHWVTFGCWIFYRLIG
Put plainly: Inhibition of PORCN-mediated V5-tagged Wnt3A palmitoylation in human HeLa cells at 100 nM measured after over night incubation by Western blot analysis. The format is cell-based. In a few lines:
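HeLa cells seeded 3 × 10⁶ per 10 cm dish, overnight at 37 °C, then transfected with 5 μg pcDNA3.2/V5-Wnt3a. After 6 h, washed and given 100 μM ω-alkynyl palmitate in medium with 5% fatty-acid-free BSA plus compound (100 nM) or DMSO, overnight at 37 °C. From 600 μg lysate, V5-Wnt3a was immunoprecipitated and click-reacted with biotin azide. Blot read-outs: anti-V5/anti-mouse Dylight 680 for total, streptavidin-Dylight 800 for acylated.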
Background: Immunoblotting shows a protein as a band on a membrane.

The target of data set [2] is T2, Protein-serine O-palmitoleoyltransferase porcupine (Homo sapiens, UniProt Q9H237).
T2 sequence (Q9H237 whole entry): T1 sequence (whole entry)
Put plainly: Inhibition of porcupine (unknown origin) expressed in HEK293-STF3A cells assessed as inhibition of Wnt signaling by measuring decrease in beta-catenin-mediated transcriptional activity after 24 hrs by Steady-Glo luciferase assay. The format is cell-based. In a few lines: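 HEK293-STF3A cells, 2 × 10⁴ per well, incubated overnight at 37 °C. Serially diluted compound added at final 50 μM to 1.5 nM. After 1 day, Steady-Glo luciferase added for 10 min at room temperature and luminescence read. IC50 derived from the dilution series.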

Data set [3] can be described thus: Intrinsic clearance in mouse liver microsomes. The format is ADME, microsome. The note with it: read-out: CLH. On the technique in general: Liver microsomes are a subcellular fraction often used to study metabolism.
Data set [4] concerns the target Cytochrome P450 2D6 (Homo sapiens, UniProt P10635). Put plainly: Inhibition of CYP2D6 (unknown origin).
Data set [5] concerns the target Cytochrome P450 3A4 (Homo sapiens, UniProt P08684). Nature of the data set: Inhibition of CYP3A4 (unknown origin).
Data set [6] is described as follows: Oral bioavailability in mouse at 5 mg/kg. The note with it: in vivo. In kind it is ADME, organism-based.
In data set [7] the test system is Mus musculus. Put plainly: Antitumor activity in Balb/c mouse MMTV-Wnt1 model assessed as tumor growth inhibition at 10 mg/kg administered once daily for 14 days via oral gavage relative to vehicle treated control. In kind it is functional. Conditions: 336 h, read-out: TGI. The gist of the method:
(§1)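 Orthotopic MMTV-Wnt1 tumor fragments implanted in mammary fat pads of Balb/c nude mice. Dosing began 14 days later (day 1), with 10 mice per group and mean tumor volume 103–107 mm³. Oral gavage once daily for 14 days at 10 mL/kg in 50% PEG 400/deionized water. Doses were 1, 3 or 10 mg/kg. Caliper volumes gave %TGI versus vehicle at day 14. Statistics by one-way ANOVA with Dunnett's test.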

For data set [8], the target named is T3, Protein-serine O-palmitoleoyltransferase porcupine (Mus musculus) (UniProt Q9JJJ7).
T3 sequence (whole entry): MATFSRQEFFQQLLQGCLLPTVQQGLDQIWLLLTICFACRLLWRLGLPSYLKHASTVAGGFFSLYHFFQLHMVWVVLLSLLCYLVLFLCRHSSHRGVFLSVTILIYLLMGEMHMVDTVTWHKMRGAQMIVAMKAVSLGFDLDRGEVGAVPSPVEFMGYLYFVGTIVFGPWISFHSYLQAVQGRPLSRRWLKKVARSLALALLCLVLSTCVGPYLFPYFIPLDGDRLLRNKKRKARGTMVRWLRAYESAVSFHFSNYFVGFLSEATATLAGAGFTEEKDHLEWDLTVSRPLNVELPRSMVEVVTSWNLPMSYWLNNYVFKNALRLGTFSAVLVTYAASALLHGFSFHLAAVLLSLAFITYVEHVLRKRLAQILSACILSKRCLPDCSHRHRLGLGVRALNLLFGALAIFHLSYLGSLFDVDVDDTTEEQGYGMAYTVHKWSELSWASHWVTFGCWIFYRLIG
Conditions: 0.2 to 625 nM.

A short description of data set [9]: Permeability of the compound at pH 7.4 by PAMPA assay. The format is physicochemical. Conditions: read-out: permeability. In general terms: The PAMPA barrier holds no transporters, so it reflects passive diffusion.
The nature of data set [10]: Thermodynamic solubility of the compound at pH 7.4. The format is physicochemical. The note with it: buffer, read-out: Therm_solubility. The gist of the method:
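Compound at 500 μM from DMSO stock in pH 7.4 buffer, 1.0% DMSO. Incubated 18 h, then vacuum filtered. Filtrate mixed 1:1 with 1-propanol and quantified by UV spectroscopy.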

For data set [11], the system named is HT-1080. Put plainly: Inhibition of luciferase expression in human HT1080 cells after 24 hrs. The format is functional, cell-based. The gist of the method: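 HT1080 cells seeded at 150 000 per well a day before transfection. Transfected with control or murine PORCN plasmid (100 ng) plus Wnt/β-catenin reporter (550 ng) and Wnt3a (50 ng). Treated with serial dilutions from 625 to 0.2 nM at 0.1% DMSO final. Luciferase measured in lysate 24 h post-transfection.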

The nature of data set [12]: AUC (0 to last) in mouse at 5 mg/kg, po. The format is ADME, organism-based. More on the design: dose 5 mg/kg, time 0 - last, route oral. The note with it: in vivo.
The nature of data set [13]: Cmax in mouse at 5 mg/kg, po. The note with it: in vivo. The format is ADME, organism-based. More on the design: dose 5 mg/kg, route oral.
Data set [14] concerns Mus musculus. Put plainly: Antitumor activity in Balb/c mouse MMTV-Wnt1 model assessed as tumor growth inhibition administered once daily for 14 days via oral gavage. The format is functional. In a few lines:
as §1

In data set [15] the test system is Mus musculus. Put plainly: Antitumor activity in Balb/c mouse MMTV-Wnt1 model assessed as tumor growth inhibition at 1 mg/kg administered once daily for 14 days via oral gavage relative to vehicle treated control. In kind it is functional. The note with it: 336 h, read-out: TGI. The gist of the method: as §1
A short description of data set [16]: Half life in mouse at 1 mg/kg, iv. In kind it is ADME, organism-based. The note with it: in vivo.
Data set [17] concerns Mus musculus. Put plainly: Antitumor activity in Balb/c mouse MMTV-Wnt1 model assessed as tumor growth inhibition at 3 mg/kg administered once daily for 14 days via oral gavage relative to vehicle treated control. The format is functional. Conditions: 336 h, read-out: TGI. In a few lines: as §1
Data set [18] in a line: Oral bioavailability in mouse. The note with it: in vivo. The format is ADME, organism-based.
Data set [19] deals with HEK293. Put plainly: Inhibition of beta-catenin-mediated transcriptional activity in Wnt3A knock out HEK293-STF cells preincubated for 4 hrs followed by Wnt-3A conditioned medium addition measured after 24 hrs by Steady-Glo luciferase assay. Conditions: Homo sapiens.
The nature of data set [20]: Cytotoxicity against HEK293 cells assessed as cell viability after 1 day by CellTiter-Glo luminescent assay. Conditions: human.

Sequence of Cytochrome P450 2D6 (P10635 whole entry): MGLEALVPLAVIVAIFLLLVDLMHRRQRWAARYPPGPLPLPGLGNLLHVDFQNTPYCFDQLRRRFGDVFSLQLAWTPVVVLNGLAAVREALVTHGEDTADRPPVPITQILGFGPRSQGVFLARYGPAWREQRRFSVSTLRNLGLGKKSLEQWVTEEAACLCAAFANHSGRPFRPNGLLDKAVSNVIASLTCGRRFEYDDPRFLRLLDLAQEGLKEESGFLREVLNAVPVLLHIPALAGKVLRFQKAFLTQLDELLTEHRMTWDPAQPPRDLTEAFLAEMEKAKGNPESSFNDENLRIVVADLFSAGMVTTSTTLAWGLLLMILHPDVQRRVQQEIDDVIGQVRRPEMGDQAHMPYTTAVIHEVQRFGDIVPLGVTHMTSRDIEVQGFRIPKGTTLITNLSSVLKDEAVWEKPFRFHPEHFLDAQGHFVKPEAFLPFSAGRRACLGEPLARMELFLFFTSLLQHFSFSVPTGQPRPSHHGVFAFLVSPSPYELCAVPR
Sequence of Cytochrome P450 3A4 (P08684 whole entry): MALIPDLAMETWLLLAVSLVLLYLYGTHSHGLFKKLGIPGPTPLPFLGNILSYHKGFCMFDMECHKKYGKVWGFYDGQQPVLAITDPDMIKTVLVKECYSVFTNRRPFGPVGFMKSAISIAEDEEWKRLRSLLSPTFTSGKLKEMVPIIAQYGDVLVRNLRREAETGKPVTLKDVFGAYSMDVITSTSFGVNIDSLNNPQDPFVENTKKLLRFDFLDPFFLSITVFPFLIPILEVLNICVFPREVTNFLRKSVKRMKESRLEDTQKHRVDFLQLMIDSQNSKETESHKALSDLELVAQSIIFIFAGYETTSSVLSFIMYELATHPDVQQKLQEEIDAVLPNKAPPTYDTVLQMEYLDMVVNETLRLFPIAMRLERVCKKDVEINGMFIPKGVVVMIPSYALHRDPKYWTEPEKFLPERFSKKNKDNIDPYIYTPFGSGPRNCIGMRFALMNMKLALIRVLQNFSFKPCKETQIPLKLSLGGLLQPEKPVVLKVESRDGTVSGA

Regarding `C[C@@H](Oc1ccc(-n2ccnc2)cc1)C(=O)Nc1ccc(-c2ccccc2)cc1`, the inhibition entry in data set [1] is “Active”. In addition, the IC50 (in general, the midpoint of a concentration-inhibition curve) in data set [2] was 130 nM. Besides, the microsomal CLint in data set [3] turned out to be 63 µL/min/mg.

On to `C[C@@H](Nc1ccc(-n2ccnc2)cc1)C(=O)Nc1ccc(-c2ccccc2)cn1`, for which the 50% inhibitory concentration (IC50) in data set [2] was 689 nM. In addition, the microsomal CLint in data set [3] worked out at 12 µL/min/mg.

With `O=C(COc1ccc(-c2ccn[nH]2)cc1)Nc1ccc(-c2ccccc2)cc1`, the IC50 in [2] is greater than 50000 nM.

As to `O=C(COc1ccc(-c2cnco2)cc1)Nc1ccc(-c2ccccc2)cc1`, the IC50 in data set [2] is 42 nM; in data set [4], greater than 20000 nM; in [5], greater than 20000 nM.

As to `O=C(Nc1ccc(-c2ccccc2)cc1)[C@@H]1CCCN1c1ccc(-n2ccnc2)cc1`, the IC50 in [2] worked out at 40 nM. Also, the microsomal CLint in [3] was determined as 18 µL/min/mg.

Turning to `O=C(COc1ccc(-n2cccc2)cc1)Nc1ccc(-c2ccccc2)cc1`, the IC50 in [2] is greater than 50000 nM.

As to `C[C@H](Nc1ccc(-c2ccnn2C)nc1)C(=O)Nc1ccc(-c2cccnc2)cn1`, in [6], the bioavailability amounted to 106%. Besides, the inhibition result in [1] and in [8] was “Active” each time. Further, the half-maximal inhibitory concentration (IC50) in [2] was 1 nM; in data set [4] it was 8000 nM; in [5] it was greater than 20000 nM. Further, the inhibition in vivo at 10 mg/kg in data set [7] is 91%. In addition, the Papp in data set [9] amounted to 50.6 ×10⁻⁶ cm/s. Besides, in data set [10], the solubility thermodynamic was 72.5 µg/mL (≈ 181 µM). The microsomal CLint in [3] was 8 µL/min/mg. Further, in [11], the inhibition result is “Dose-dependent effect”. The AUC(0-t) (commonly the area under the concentration-time curve up to a stated or last time point) in data set [12] amounted to 12300 ng·h/mL. Besides, the concentration in [13] peaked (Cmax) at 4270 ng/mL. Further, in [14], the TGI result is “Dose-dependent effect”. Further, the inhibition in vivo at 1 mg/kg in data set [15] worked out at 50%. The half-life – broadly, the time in which the quantity being followed falls by half – in [16] was 1.9 h. For the same compound, in [17], the inhibition in vivo at 3 mg/kg stood at 71%.

On to `O=C(COc1ccc(-n2ccnc2)cc1)Nc1ccc(-c2ccccc2)cc1`, for which the inhibition entry in data set [1] was “Active”. Moreover, the concentration for half-maximal inhibition (IC50) in data set [2] is 15 to 19 nM; in data set [19], greater than 30000 nM. Besides, the Papp in [9] was less than 1 ×10⁻⁶ cm/s. For the same compound, the solubility thermodynamic in data set [10] is less than 1 µg/mL. Besides, the microsomal CLint in data set [3] amounted to 37 µL/min/mg. Also, the bioavailability in data set [18] is less than 1%. Moreover, the half-maximal cytotoxic concentration (CC50) (usually the concentration that lowers cell viability or growth by half) at 24 h in data set [20] was greater than 50000 nM.

Consider `Cn1nccc1-c1ccc(OCC(=O)Nc2ccc(-c3ccccc3)cc2)cc1`, for which the IC50 in data set [2] was 4 nM; in [4], greater than 20000 nM; in data set [5], greater than 20000 nM.

In the case of `C[C@H](Nc1ccc(-c2ccnn2C)nc1)C(=O)Nc1ccc(-c2ccccc2)cn1`, the figures for the IC50 in data set [2], in [4] and in [5] were 1 nM, greater than 20000 nM and greater than 20000 nM, respectively. For the same compound, in [9], the Papp amounted to 113 ×10⁻⁶ cm/s. Also, in data set [10], the solubility thermodynamic stood at 4 µg/mL (≈ 10 µM). For the same compound, in [3], the microsomal CLint turned out to be 8 µL/min/mg.

On to `O=C(CNc1ccc(-n2ccnc2)cc1)Nc1ccc(-c2ccccc2)cc1`, for which the IC50 in data set [2] was determined as 30 nM. Further, in data set [3], the microsomal CLint stood at 11 µL/min/mg.

`C[C@H](Nc1ccc(-n2ccnc2)cc1)C(=O)Nc1ccc(-c2ccccc2)cn1`: the concentration for half-maximal inhibition (IC50) in [2] was determined as 5 nM. Also, the microsomal CLint in data set [3] worked out at 3.5 µL/min/mg.

For `C[C@H](Nc1ccc(-c2ccnn2C)nc1)C(=O)Nc1ccc(-c2cccnc2)nc1`, the half-maximal inhibitory concentration (IC50) in [2] is 10 nM; in data set [4] it was 3300 nM; in data set [5] it was greater than 20000 nM. In addition, the Papp in [9] was found to be 26.8 ×10⁻⁶ cm/s. Besides, the solubility thermodynamic in data set [10] was 102 µg/mL (≈ 255 µM). Also, the microsomal CLint in data set [3] was found to be 8 µL/min/mg.

Consider `C[C@H](Oc1ccc(-n2ccnc2)cc1)C(=O)Nc1ccc(-c2ccccc2)cc1`, for which the 50% inhibitory concentration (IC50) in data set [2] is 7 nM. The microsomal CLint in [3] was determined as 85 µL/min/mg.

For the compound `O=C(Nc1ccc(-c2ccccc2)cc1)[C@H]1CCCN1c1ccc(-n2ccnc2)cc1`, the IC50 in data set [2] was found to be 33000 nM.

As to `Cc1nccn1-c1ccc(OCC(=O)Nc2ccc(-c3ccccc3)cc2)cc1`, the IC50 in data set [2] stood at 2 nM; in data set [4], 1900 nM; in [5] it was 5200 nM.
